Assay results published in ChEMBL document CHEMBL1671697, “Lipophilic bisphosphonates are potent inhibitors of Plasmodium liver-stage growth” (Antimicrob Agents Chemother, 2010).
Values joined by “and” are separate entries in the source; they are usually repeats but may differ in a detail not shown here. Equal values may be shown once. Active and inactive are the calls of the source. The rule behind the calls is not given here.

Columns and labels:
Plasmodium berghei [1] = assay: (§1) Antiplasmodial activity against Plasmodium berghei NK65 infected in 12 wk old C57BL/6 mouse assessed as prepatent period at 5 mg/kg, ip administered once daily via a regimen of day 2, 1 pre-infection, on the day of infection followed by day 1 and 2 postinfection for 5 days by microscopic analysis; type: functional; details: route intraperitoneal
Plasmodium berghei [2] = assay: Antiplasmodial activity against Plasmodium berghei NK65 infected in 14 wk old C57BL/6 mouse assessed as prepatent period at 5 mg/kg, ip administered once daily via a regimen of day 2, 1 pre-infection, on the day of infection followed by day 1 and 2 postinfection […] by microscopic analysis; type: functional, organism-based; design: dose 5 mg/kg
Plasmodium berghei [3] = assay: (§2) Antiplasmodial activity against 3000 Plasmodium berghei NK65 liver stage sporozoites infected in 12 wk old C57BL/6 mouse assessed as delay in prepatent period at 5 mg/kg, ip administered once daily via a regimen of day 2, 1 pre-infection, on the day of infection followed by day 1 and 2 postinfection for 5 days by microscopic analysis; type: functional; details: route intraperitoneal
Summary of the method: (§3)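 Mice were given compound i.p. once daily from 2 days before to 2 days after sporozoite challenge (5 doses). Challenge was 3,000 infectious P. berghei sporozoites. Parasitemia was followed by blood smear until 3–5%, then mice were sacrificed. Complete protection means no blood-stage parasites in smears; observation lasted 28 days.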

Plasmodium berghei [4] = assay: Antimalarial activity against Plasmodium berghei NK65 infected in human HepG2 cells after 48 hrs by RT-PCR; type: functional, organism-based; details: NK65, HepG2, 48 h
Summary of the method: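 P. berghei NK65 sporozoites (10,000 per well) added to human HepG2 monolayers seeded the day before, in DMEM with 10% FBS, with compound diluted in PBS; 37°C, 5% CO2, 48 h. Medium and compound were renewed at 24 h. Parasite 18S rRNA copies were quantified by real-time PCR against a plasmid standard and expressed relative to untreated control. IC50 was obtained by nonlinear regression.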

Plasmodium berghei [5] = assay: Antiplasmodial activity against Plasmodium berghei NK65 infected in C57BL/6 mouse assessed as completed protection of mouse, ip administered once daily via a regimen of day 2, 1 pre-infection, on day of infection followed by a regimen of day 1 and 2 post infection for 5 days measured after 28 days; type: functional, organism-based; summary of the method: as §3
Plasmodium falciparum [6] = assay: Antiplasmodial activity against chloroquine-resistant Plasmodium falciparum W2mef assessed as suppression of parasitemia by microscopic analysis
Plasmodium berghei [7] = assay: as §2, with “at 1.5” for “at 5”; type: functional; details: route intraperitoneal; summary of the method: as §3
Plasmodium berghei [8] = assay: (§4) Antiplasmodial activity against Plasmodium berghei NK65 infected in 12 wk old C57BL/6 mouse assessed as prepatent period at 1.5 mg/kg, ip administered once daily via a regimen of day 2, 1 pre-infection, on the day of infection followed by day 1 and 2 postinfection for 5 days by microscopic analysis; type: functional; details: route intraperitoneal
Plasmodium berghei [9] = assay: Antiplasmodial activity against Plasmodium berghei NK65 infected in 12 wk old C57BL/6 mouse assessed as prepatent period at 0.5 mg/kg, ip administered once daily via a regimen of day 2, 1 pre-infection, on the day of infection followed by day 1 postinfection for 4 days by microscopic analysis; type: functional; details: route intraperitoneal
Plasmodium falciparum [10] = assay: Antiplasmodial activity against chloroquine-sensitive Plasmodium falciparum 3D7 assessed as suppression of parasitemia by microscopic analysis
Plasmodium berghei [11] = assay: as §4, with “against 5 X 10^6 blood stream” for “against”; type: functional; details: route intraperitoneal
Summary of the method: (§5)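 Mice, five per group, were dosed i.p. daily for 5 days and challenged on day 0 with 5 × 10^6 blood-stage P. berghei parasites. Parasitemia was monitored by blood smear, and the delay in prepatent period was recorded.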

[12] = Inhibition of Plasmodium vivax GGPPS
[13] = Inhibition of Plasmodium vivax FPPS
[14] = Partition coefficient, log P of the compound; type: physicochemical; details: octanol/water
Plasmodium berghei [15] = assay: as §4, with “activity against 5 X 10^6 blood stream Plasmodium berghei” for “activity against Plasmodium berghei”, “assessed as delay in prepatent period” for “assessed as prepatent period”; type: functional; details: route intraperitoneal; summary of the method: as §5
Plasmodium berghei [16] = assay: (§6) Antiplasmodial activity against Plasmodium berghei NK65 infected in 12 wk old BALB/c mouse assessed as prepatent period at 5 mg/kg, ip administered once daily via a regimen of day 2, 1 pre-infection, on the day of infection followed by day 1 and 2 postinfection […] by microscopic analysis; type: functional; details: route intraperitoneal
Plasmodium berghei [17] = assay: as §4, with “against 5 X 10^6 blood stream” for “against”, “parasitemia” for “prepatent period”; type: functional; details: route intraperitoneal; summary of the method: as §5
[18] = Cytotoxicity against human HepG2 cells after 22 hrs; type: cell-based; details: read-out: TC50
Summary of the method: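 HepG2 cells were seeded at 70% confluence the day before treatment, then exposed to a range of inhibitor concentrations for 22 h at 37°C, 5% CO2. CellTiter One reagent was then added for 2 h more, and OD495 was read. IC50 (TC50) was fit by nonlinear regression of percent viable cells against concentration.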

Plasmodium berghei [19] = assay: (§7) Antiplasmodial activity against Plasmodium berghei NK65 infected in 8 wk old C57BL/6 mouse assessed as prepatent period at 20 mg/kg, ip administered once daily via regimen of 2 and 1 day post infection, on the day of infection followed by day 1 postinfection for 4 days by microscopic analysis; type: functional; details: route intraperitoneal
Plasmodium berghei [20] = assay: Antiplasmodial activity against Plasmodium berghei NK65 infected in 12 wk old C57BL/6 mouse assessed as prepatent period at 20 mg/kg, ip administered once daily via a regimen of day 1 pre-infection, on the day of infection followed by day 1 postinfection for 3 days by microscopic analysis; type: functional; details: route intraperitoneal
Plasmodium berghei [21] = assay: as §6, with “period assessed as complete suppression of parasitemia” for “period”, “at 20” for “at 5”; type: functional; details: route intraperitoneal
Plasmodium berghei [22] = assay: Antiplasmodial activity against Plasmodium berghei NK65 infected in 12 wk old BALB/c mouse assessed as prepatent period at 20 mg/kg, ip administered once daily via regimen of 1 preinfection, on day of infection followed by regimen of 1 day post infection for 3 days by microscopic analysis; type: functional; details: route intraperitoneal
Plasmodium berghei [23] = assay: as §1, with “against 5 X 10^6 blood stream” for “against”, “at 20” for “at 5”; type: functional; details: route intraperitoneal; summary of the method: as §5
Plasmodium berghei [24] = assay: (§8) Antiplasmodial activity against 5 X 10^6 blood stream Plasmodium berghei NK65 infected in 12 wk old C57BL/6 mouse assessed as delay in prepatent period at 20 mg/kg, ip administered once daily via a regimen of day 2, 1 pre-infection, on the day of infection followed by day 1 and 2 postinfection for 5 days by microscopic analysis; type: functional; details: route intraperitoneal; summary of the method: as §5
Plasmodium berghei [25] = assay: Antiplasmodial activity against Plasmodium berghei NK65 infected in 12 wk old C57BL/6 mouse assessed as prepatent period at 10 mg/kg, ip administered once daily via a regimen of day 2, 1 days pre-infection, on the day of infection followed by day 1 postinfection for 4 days by microscopic analysis; type: functional, organism-based; design: dose 10 mg/kg
Plasmodium berghei [26] = assay: Antiplasmodial activity against Plasmodium berghei NK65 infected in 12 wk old BALB/c mouse assessed as prepatent period at 5 mg/kg, ip administered once daily on the day of infection followed by day 1 postinfection for 2 days by microscopic analysis; type: functional; details: route intraperitoneal
Plasmodium berghei [27] = assay: Antiplasmodial activity against Plasmodium berghei NK65 infected in 12 wk old C57BL/6 mouse assessed as prepatent period at 10 mg/kg, ip administered once daily via a regimen of day 1 pre-infection, on the day of infection followed by day 1 postinfection for 3 days by microscopic analysis; type: functional, organism-based; design: dose 10 mg/kg
Plasmodium berghei [28] = assay: as §7, with “via a” for “via”, “of day” for “of 2 and”, “1 pre-infection,” for “1 day post infection,”, “day 1, 2 and 3 days” for “day 1”; type: functional; details: route intraperitoneal
Plasmodium berghei [29] = assay: as §2, with “at 20” for “at 5”; type: functional; details: route intraperitoneal; summary of the method: as §3
Plasmodium berghei [30] = assay: as §8, with “parasitemia” for “delay in prepatent period”; type: functional; details: route intraperitoneal; summary of the method: as §5
Plasmodium berghei [31] = assay: Antiplasmodial activity against Plasmodium berghei NK65 infected in 12 wk old BALB/c mouse assessed as prepatent period at 17 mg/kg, ip administered once daily on the day of infection followed by day 1 postinfection for 2 days by microscopic analysis; type: functional; details: route intraperitoneal
Plasmodium berghei [32] = assay: as §2, with “at 2” for “at 5”; type: functional; details: route intraperitoneal; summary of the method: as §3
Plasmodium berghei [33] = assay: Antiplasmodial activity against Plasmodium berghei NK65 infected in 12 wk old C57BL/6 mouse assessed as prepatent period at 2 mg/kg, ip administered once daily via a regimen of day 2, 1 pre-infection, on the day of infection followed by day 1 and 2 postinfection for 5 days by microscopic analysis; type: functional; details: route intraperitoneal
Plasmodium berghei [34] = assay: as §2, with “at 0.8” for “at 5”; type: functional; details: route intraperitoneal; summary of the method: as §3
Plasmodium berghei [35] = assay: as §1, with “at 0.8” for “at 5”, “day 1, 2” for “day 1”, “and 3 days” for “and 2”, “[…]” for “for 5”; type: functional; details: route intraperitoneal

| Compound | IC50 (Plasmodium berghei [4]) | IC50 (Plasmodium falciparum [6]) | IC50 (Plasmodium falciparum [10]) | IC50 [12] | Ki [12] | IC50 [13] | Ki [13] | CC50 at 22 h [18] | other results |
| --- | --- | --- | --- | --- | --- | --- | --- | --- | --- |
| COC(=O)[C@H](CC(C)C)NC(=O)c1ccc(NC[C@@H](N)CS)cc1-c1cccc2ccccc12 | 30 µM |  |  |  |  |  |  |  | Activity (Plasmodium berghei [1]): 4 days; Activity (Plasmodium berghei [2]): inactive; Activity (Plasmodium berghei [3]): 0 days |
| CC[C@H](C)C(=O)O[C@H]1C[C@H](O)C=C2C=C[C@H](C)[C@H](CC[C@@H](O)C[C@@H](O)CC(=O)O)[C@H]21 [PRAVASTATIN SODIUM] | > 200 µM |  |  |  |  |  |  |  |  |
| CCCCCCCCCCOc1ccc[n+](CC(P(=O)([O-])O)P(=O)(O)O)c1 (configuration not stated) | 10 µM | 0.59 µM | 0.67 µM | 0.56 µM | 0.013 µM | 1.5 µM | 0.043 µM | 2000 µM | Activity (Plasmodium berghei [5]): Active; Activity (Plasmodium berghei [7]): >28 days; Activity (Plasmodium berghei [8]): >28 days; Activity (Plasmodium berghei [9]): 3 days; Activity (Plasmodium berghei [11]): 5 days; logP ([14]; read-out: logP): -1.2; Activity (Plasmodium berghei [15]): 4 days; Activity (Plasmodium berghei [16]): >28 days; Activity (Plasmodium berghei [17]): 0.01% |
| O=P(O)(O)C(O)(Cc1cccnc1)P(=O)(O)O [RISEDRONIC ACID] | 16 µM | 1.4 µM | 1.2 µM | 1.1 µM | 0.024 µM | 1.7 µM | 0.048 µM | 13000 µM | Activity (Plasmodium berghei [19]): 4 days; Activity (Plasmodium berghei [20]): 2.5 days; Activity (Plasmodium berghei [21]): 8 days and 3 days; Activity (Plasmodium berghei [22]): 0.5 days; Activity (Plasmodium berghei [23]): 2 days; Activity (Plasmodium berghei [24]): 1 days; Activity (Plasmodium berghei [25]): inactive; logP [14]: -5.5; Activity (Plasmodium berghei [26]): 0.5 days; Activity (Plasmodium berghei [27]): inactive; Activity (Plasmodium berghei [28]): 6 days; Activity (Plasmodium berghei [29]): 4 days; Activity (Plasmodium berghei [30]): 0.09%; Activity (Plasmodium berghei [31]): 1 days |
| NCCC(O)(P(=O)(O)O)P(=O)(O)O [PAMIDRONIC ACID] | > 200 µM |  |  |  |  |  |  |  |  |
| CCCCCCCCCCN(C)CC(P(=O)(O)O)P(=O)(O)O | 8 µM | 2.2 µM | 0.45 µM | 0.7 µM | 0.016 µM | 1.5 µM | 0.043 µM | 1000 µM | Activity (Plasmodium berghei [32]): 5 days; Activity (Plasmodium berghei [33]): 9 days; logP ([14]; read-out: logP): -3.4 |
| CCCCCCCCN(C)CC(P(=O)(O)O)P(=O)(O)O | 8.8 µM | 2 µM | 0.65 µM | 0.63 µM | 0.015 µM | 1.5 µM | 0.043 µM | 1000 µM | Activity (Plasmodium berghei [34]): 3 days; logP [14]: -4.1; Activity (Plasmodium berghei [35]): 7 days |
